CHOP inhibitor = blocks CHOP induction under ER stress; CHO-K1 CHOP-promoter luciferase, tunicamycin-induced, 15-18 h; AID 2732; inhibition, % at 10 µM; 3.8% of 220,000 active;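 active = compounds that reduced the stress-induced luciferase reporter signal by more than about 70% of percent inhibition, limit read from the data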;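 note: 0% = tunicamycin plus vehicle and 100% = wells without tunicamycin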
UPR CHOP act = activators of apoptotic arm of unfolded protein response (CHOP). CHO-CHOP luciferase reporter, UPR activation, luminescence; percent of tunicamycin response over DMSO baseline. activation, % at 10 µM. 0.34% of 330,000 active;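 active = at 10 µM dose, activation of 40% or more, normalized to positive control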;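 note: 100% = tunicamycin at 10 µg/mL and 0% = DMSO alone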
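Test system: CHO-CHOP cells, stable luciferase reporter of PERK-eIF2a-CHOP signalling | Quantity: 500 CHO-CHOP cells per well | Buffer or medium: F12 plus 10% serum | Compound dosing: 10 µM single point, 0.5% DMSO | Schedule: 6 h compound treatment, 37 °C | Signal: Luciferase luminescence | Control set: Tunicamycin high control, DMSO low control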
XBP1 UPR activ = activators of adaptive arm of unfolded protein response (XBP1) | CHO-XBP1 luciferase reporter, IRE1-XBP1 UPR activation, luminescence; percent of tunicamycin response, DMSO as zero | activation, % at 20 µM | 0.33% of 330,000 active;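 active = versus positive control, 20 µM dose yields 30% or more activation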;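 note: 100% = tunicamycin at 10 µg/mL and 0% = DMSO only wells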
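Assay system: IRE1-XBP1 luciferase reporter CHO line. Input: 1000 cells/well. Buffer or medium: F12 with 10% serum. Doses: 20 µM, 1% DMSO. Times: overnight seeding at 37 °C, 6 h compound treatment at 37 °C. Technique: Steady-Glo luciferase glow luminescence, 10 min after reagent addition.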
Jurkat NFkB inh = lowers PMA/ionomycin-induced NF-kB signal in Jurkat cells. AID 435003. PMA/ionomycin-induced NF-kB luciferase reporter, luminescence. 0.53% of 330,000 active. inhibition, % at 4 µM; in the data active = inhibition above about 50%
697 NFkB inh = lowers PMA/ionomycin-induced NF-kB signal in 697 B cells | 697 B-cell NF-kB luciferase reporter, 16 h | inhibition, % at 4 µM | 0.33% of 330,000 active; in the data active = inhibition above about 35%
CHOP confirm = confirmation of CHOP induction inhibitors; CHO-CHOP promoter luciferase reporter, tunicamycin-induced, luminescence; inhibition, % at 10 µM; shares compounds with CHOP inhibitor; 45% of 2,100 active;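 active = mean of three repeat readings of reporter signal inhibition above a set limit, cut at about 70% in these data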;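 note: 0% = tunicamycin plus vehicle and 100% = wells lacking tunicamycin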
* marks the source's active call; other numbers are inactive results; . = not tested or not shown. The entries come from a sample that favours hits as a whole.

SMILES	CHOP inhibitor	UPR CHOP act	XBP1 UPR activ	Jurkat NFkB inh	697 NFkB inh	CHOP confirm
CC(NC(=O)COC(=O)c1ccc2c(c1)S(=O)(=O)N=C1CCCCCN12)C12CC3CC(CC(C3)C1)C2 (configuration not stated)	104.3*	-1.8	-0.6	-18.0	13.0	-17.5
COc1ccc(C(=O)c2c(C(F)(F)F)oc3c2C(=O)c2ccccc2C3=O)cc1OC	105.9*	5.8	-4.9	31.9	-26.2	70.6
CCn1c2ccccc2c2cc(NC(=O)CSc3nnc(-c4ccc(OC)cc4)n3N)ccc21	101.9*	-0.8	14.0	-64.5	-34.5	43.0
Cc1cc(NC(=O)c2sc(Nc3ccc(F)c(Cl)c3)nc2N)no1	100.3*	2.2	0.2	7.6	-7.6	-31.7
Cc1sc(NC(=O)c2cccc([N+](=O)[O-])c2)c(C(N)=O)c1-c1ccc(C(C)(C)C)cc1	106.7*	10.0	-0.9	0.9	-22.6	138.7*
CC1=NOC(=O)/C1=C\c1ccc2c(c1)OCO2	101.0*	-0.3	1.4	6.6	5.2	-30.6
Cc1n[nH]c(C)c1CCc1nc2c3ccccc3nc(SCC(N)=O)n2n1	-9.2	.	.	.	.	.
c1ccc(-c2cc3ccccc3[nH]2)cc1	.	4.3	0.2	-38.6	-32.7	.
CC(C)CNS(=O)(=O)c1cc2c3c(c1)CCC(=O)N3CCC2	.	-1.2	-8.4	-14.8	-42.6	.
CCCCn1c(/N=C/c2c[nH]c3ccccc23)nc2ccccc21	111.0*	0.2	-1.8	3.0	-8.4	116.7*
CCC(=O)Nc1ccc(-c2ccc(N3CCC(C)CC3)nn2)cc1	.	2.5	-0.5	-54.2	-152.3	.
CCC1CN(C(=O)N2CCC(C(=O)NCCc3ccccc3)CC2)c2ccccc2O1 (configuration not stated)	.	1.3	-0.5	9.3	5.4	.
CCOC(=O)CCCCC(=O)c1[nH]c(=O)[nH]c1CSc1nnc2c3cc(Br)ccc3n(C)c2n1	102.6*	-0.9	2.1	-4.1	6.7	6.1
CCN(CC)c1ccc2cc(C(C)=O)c(=O)oc2c1	-15.5	3.2	0.7	1.8	0.0	.
CCOC(=O)C1=C(N)c2ccccc2CC1C(C)C (configuration not stated)	99.6*	-1.0	-3.3	-5.8	6.3	13.8
CCOc1ccc(/C(=N\O)C(C)NO)cc1 (configuration not stated)	103.9*	0.5	-0.1	-7.6	-1.3	1.6
CCOc1cc(/C=N/NC(=O)Cc2ccc(C(F)(F)F)cc2[N+](=O)[O-])c(Br)cc1OC	101.3*	-1.4	4.7	-12.8	8.5	99.6*
O=C(CC(=O)c1ccccc1O)c1ccc(F)cc1	101.1*	16.8	2.2	-36.6	-75.2	62.3
Oc1ccc(-c2csc(Nc3ccccn3)n2)cc1	.	8.2	7.9	-120.7	-175.0	.
COc1cc2c3nnc(-c4ccccc4)c-3cn(Cc3ccccc3F)c2cc1OC	-68.8	0.6	9.5	9.8	-28.6	.
S=C(Nc1ccc(Cl)c(Cl)c1)NC1CCN(Cc2ccccc2)CC1	105.4*	2.6	13.9	-0.1	-22.1	37.4
COC(=O)c1ccc(NC(=O)CN2CCN(CCO)CC2)cc1	.	0.2	-1.6	-5.5	8.6	.
O=[N+]([O-])c1cccc(/C=N/Nc2nc(NCc3ccccc3)nc(N3CCOCC3)n2)c1	104.3*	2.0	4.3	0.6	-32.8	2.2
CC(C)N(Cc1nccn1C)C(=O)c1ccc2oc(Cc3ccccc3)nc2c1	.	1.2	-1.8	-13.6	-18.4	.
CCSC1(SCC)N=C(N)C2(C#N)C(c3ccccc3)NC3=C(CCC3)C12C#N (configuration not stated)	36.3	-1.6	-1.1	-33.6	-66.0	.
SMILES	CHOP inhibitor	UPR CHOP act	XBP1 UPR activ	Jurkat NFkB inh	697 NFkB inh	CHOP confirm
CC[C@H](C)[C@H](NC(=O)c1ccc(Cl)cc1)C(=O)OCC(=O)c1ccc2c(c1)NC(=O)CO2	104.6*	-0.3	6.5	9.2	18.1	30.4
CC(=O)c1ccc(S(=O)(=O)N(C)CCCC(=O)N(C)Cc2c(F)cccc2Cl)cc1	.	1.0	-6.6	-0.8	-7.5	.
Cc1c(CN2CCC(CO)(CCOc3ccccc3)CC2)[nH]c2c(Cl)cccc12	105.4*	1.7	22.5	12.2	29.9	71.1*
Cc1cccc(C)c1NC(=O)CN1CCN(CC(=O)NCC2(N3CCCCC3)CCCCC2)CC1	.	-0.3	-1.4	0.0	0.8	.
Cc1nn(C)c(C)c1NC(=O)CSc1nc(C2CC2)nc2c1cnn2-c1ccccc1	102.3*	1.5	0.8	12.7	-18.2	30.2
CCCCc1c(C)c(C#N)c2[nH]c3ccccc3n2c1=O	102.9*	-2.3	-0.4	9.6	-7.8	55.9
CCOc1ccc(C2C(C(=O)c3ccco3)=C(O)C(=O)N2CCCn2ccnc2)cc1OC (configuration not stated)	.	5.5	-5.8	-0.1	-7.3	.
Cc1ccc(C)c(NC(=O)CSc2nc(C)cs2)c1	.	-0.5	-0.7	-1.5	13.2	.
Clc1ccc2[nH]c(-c3ccccc3)cc2c1	103.7*	3.9	0.6	-102.4	-169.6	70.5*
CCN(CC)S(=O)(=O)c1ccc(C(=O)/C=C/c2ccc(-c3ccc([N+](=O)[O-])cc3)o2)cc1	-14.2	2.2	3.7	9.4	2.2	.
C=CCNc1cccc(Br)c1	.	-1.4	1.0	-16.1	9.8	.
CC(C)CCn1c(=O)[nH]c2ccccc21	5.2	1.9	-0.8	7.8	12.2	.
[O-][n+]1c2ccccc2c2n1CCCN=C2c1ccc(Cl)cc1	.	4.1	6.0	-24.7	-14.0	.
CCCc1cc(=O)n2c([nH]c3ccccc32)c1C#N	-20.1	-0.5	3.0	13.9	-22.7	.
COC(=O)c1ccc2c(=O)n(NC(=O)C(c3ccccc3)c3ccccc3)c(=S)[nH]c2c1	101.5*	1.8	0.3	8.8	-6.6	31.0
CCOc1ccc(-n2c(SCC(=O)Nc3ccccc3CC)nc3n[nH]c(C)c3c2=N)cc1	28.5	-1.0	7.8	17.0	15.6	.
CN(CCCC[C@H](CNCc1ccc(-c2ccccc2)cc1)N1C[C@H](c2ccccc2)N(CCc2ccc(Cl)c(Cl)c2)C(=O)C1=O)Cc1ccc(-c2ccccc2)cc1	106.9*	.	.	.	.	111.8*
CN1/C(=C\C(=O)COC(=O)c2ccc(O)cc2)C(C)(C)c2ccccc21	1.8	0.1	-3.8	-5.9	-17.7	.
CSc1cccc(CN2CCC(CCC(=O)NC3CC3)CC2)c1	.	-1.6	-0.3	-7.0	9.1	.
CCNS(=O)(=O)c1ccc(CCC(=O)NCc2ccccn2)cc1	.	-0.4	-4.4	-9.2	-12.6	.
CCOc1ccc(NC2=C(Cl)C(=O)N(Cc3ccccc3)C2=O)cc1	105.3*	-0.3	-1.0	16.1	-39.9	21.8
O=C(CSc1nc2ccccc2c(=O)n1CCCO)Nc1ccc2c(c1)OCCO2	.	1.3	4.1	-12.3	-16.9	.
CCOC(=O)C[C@H]1c2cc(F)ccc2S(=O)(=O)N1C1CCCC1	.	1.2	-0.8	17.5	15.9	.
COc1ccc(NS(=O)(=O)c2ccc(O)c(NC(=O)c3cc4c(C)nn(-c5ccc(F)cc5)c4s3)c2)cc1	108.2*	9.1	-3.0	-1.4	-7.7	114.8*
Cc1nc(N2CCN(c3ccccc3)CC2)[nH]c(=O)c1C	.	-3.5	-6.4	-4.3	10.1	.
CCOc1cc(C)c(-c2onc(C(F)(F)F)c2-c2csc(C)n2)c(O)c1	104.9*	2.4	1.7	6.3	10.7	72.3*
CC(C)CCn1c(N2CCN(c3cccc(Cl)c3)CC2)nc2c1c(=O)[nH]c(=O)n2C	105.8*	4.8	4.6	-11.0	-63.8	65.5
